The results in this text go back to ChEMBL document CHEMBL4350955, “Novel Chemical Series of 5-Lipoxygenase-Activating Protein Inhibitors for Treatment of Coronary Artery Disease” (J Med Chem, 2019).

In brackets after ≈: the same amount, converted by molar mass. Some results are limits rather than exact numbers.

The nature of series [1]: Distribution coefficient between octanol and sodium phosphate buffer, logD of the compound in pH 7.4 buffer by LC-MS/MS-based shake flask method.
Series [2] addresses T1, Arachidonate 5-lipoxygenase-activating protein (Homo sapiens, UniProt P20292).
T1 sequence (P20292 whole entry): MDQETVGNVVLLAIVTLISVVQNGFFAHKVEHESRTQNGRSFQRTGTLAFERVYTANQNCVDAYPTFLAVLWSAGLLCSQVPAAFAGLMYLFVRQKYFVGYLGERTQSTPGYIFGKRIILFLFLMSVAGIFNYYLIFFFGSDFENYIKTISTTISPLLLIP
Nature of the series: Inhibition of [3H]MK0591 binding to human FLAP expressed in […] cell membranes measured after 60 to 80 mins by scintillation counting method.

Series [3] addresses T2, Arachidonate 5-lipoxygenase-activating protein (Homo sapiens) (UniProt P20292).
T2 sequence (whole entry): T1 sequence (P20292 whole entry)
Nature of the series: (§1) Inhibition of FLAP in human whole blood assessed as reduction in calcium ionophore-stimulated LTB4 production preincubated for 30 mins followed by calcium ionophore stimulation and measured after 20 mins by EIA. The class given is tissue-based.

The target in series [4] is T1, Arachidonate 5-lipoxygenase-activating protein. Described as §1. Type of series: tissue-based.
Series [5] deals with Cytochrome P450 3A4 (Homo sapiens, UniProt P08684). The series is described as follows: Inhibition of recombinant human CYP3A4 expressed in Escherichia coli assessed as maximum reduction in metabolite formation using coumarin based substrate by fluorescence assay.
Series [6] in a line: Intrinsic clearance in cryopreserved human hepatocytes assessed as per million cells at 1 uM measured up to 60 mins by LC-MS/MS analysis. Type of series: ADME, cell-based, Hepatocyte. The conditions noted are these: read-out: CLH.
Series [7] in a line: Apparent permeability across apical to basolateral side in human Caco2 cells. The following applies: Caco-2. (Caco-2 cells form a polarised layer with tight junctions and transporters.)
The nature of series [8]: Metabolic stability in human hepatocytes assessed as parent compound remaining. Type of series: ADME, cell-based, Hepatocyte.
The nature of series [9]: physchem. The following applies: phosphate buffer, pH 7.4.
The target in series [10] is T2, Arachidonate 5-lipoxygenase-activating protein (Homo sapiens). Nature of the series: (§2) Inhibition of FLAP in human whole blood assessed as reduction in calcium ionophore-stimulated LTB4 production preincubated for 4 hrs followed by calcium ionophore stimulation and measured after 20 mins by EIA. Type of series: tissue-based.
The target in series [11] is T1, Arachidonate 5-lipoxygenase-activating protein. The series is described as §2. The class given is tissue-based.
Series [12] addresses Cytochrome P450 1A2 (Homo sapiens, UniProt P05177). Nature of the series: Inhibition of recombinant human CYP1A2 assessed as maximum reduction in metabolite formation using coumarin based substrate by fluorescence assay. The class given is ADME.
Series [13] addresses hERG (KCNH2) (Homo sapiens, UniProt Q12809). Nature of the series: Inhibition of human ERG at 10 uM high-throughput electrophysiology assay relative to control.
Series [14] concerns the target Cytochrome P450 2C9 (Homo sapiens, UniProt P11712). The series is described as follows: Inhibition of recombinant human CYP2C9 expressed in Escherichia coli assessed as maximum reduction in metabolite formation using coumarin based substrate by fluorescence assay. Type of series: ADME.
Series [15] in a line: Genotoxicity in Salmonella typhimurium by Ames test. The class given is toxicity. The conditions noted are these: salmonella enterica subsp. enterica serovar typhimurium. A digest of the protocol: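 Two-strain Salmonella Ames test, with and without metabolic activation by rat liver S9 fraction; applied to amino pyrazole building blocks present in the series.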
The target in series [16] is CYP450 (Homo sapiens, UniProt P04798+P05177+P05181+P08684+P10632+P10635+P11509+P11712+P13584+P20813+P20815+P20853+P24462+P24903+P33260+P33261+P51589+P78329+P98187+Q02928+Q08477+Q16678+Q16696+Q5TCH4+Q6VVX0+Q7Z449+Q8TAV3+Q96SQ9+Q9HB55). Nature of the series: Inhibition of CYP450 assessed as maximum reduction in metabolite formation using coumarin based substrate by fluorescence assay. The following applies: probe coumarin based substrate. The class given is ADME, protein assay.

Series [17] has as its target Voltage-gated inwardly rectifying potassium channel KCNH2 (Homo sapiens, UniProt Q12809). Nature of the series: Inhibition of human ERG by high-throughput electrophysiology assay.
The nature of series [18]: Clearance in po or iv dosed Sprague-Dawley rat. Type of series: ADME, organism-based. The following applies: in vivo.
Series [19] can be described thus: Volume of distribution at steady state in po or iv dosed Sprague-Dawley rat. Type of series: ADME, organism-based. The following applies: in vivo, read-out: Vdss.
Series [20] can be described thus: Half-life in po or iv dosed Sprague-Dawley rat. The following applies: in vivo. Type of series: ADME, organism-based.
Series [21] can be described thus: Bioavailability in po dosed Sprague-Dawley rat. The conditions noted are these: in vivo. The class given is ADME, organism-based.
Series [22] in a line: Protein binding in human plasma assessed as unbound fraction by LC-MS based equilibrium dialysis analysis. The class given is ADME, cell-free. (In general: In equilibrium dialysis only unbound substance equilibrates across the membrane.)
Series [23] can be described thus: Protein binding in Sprague-Dawley rat plasma assessed as unbound fraction by LC-MS based equilibrium dialysis analysis. Type of series: ADME, cell-free.
In series [24] the test system is Homo sapiens. Nature of the series: Suppression of calcium ionophore-stimulated LTB4 production in CAD patient whole blood at 100 mg administered daily during phase 2 study for 12 weeks by ELISA relative to baseline. The class given is functional.

Sequence of Cytochrome P450 3A4 (P08684 whole entry): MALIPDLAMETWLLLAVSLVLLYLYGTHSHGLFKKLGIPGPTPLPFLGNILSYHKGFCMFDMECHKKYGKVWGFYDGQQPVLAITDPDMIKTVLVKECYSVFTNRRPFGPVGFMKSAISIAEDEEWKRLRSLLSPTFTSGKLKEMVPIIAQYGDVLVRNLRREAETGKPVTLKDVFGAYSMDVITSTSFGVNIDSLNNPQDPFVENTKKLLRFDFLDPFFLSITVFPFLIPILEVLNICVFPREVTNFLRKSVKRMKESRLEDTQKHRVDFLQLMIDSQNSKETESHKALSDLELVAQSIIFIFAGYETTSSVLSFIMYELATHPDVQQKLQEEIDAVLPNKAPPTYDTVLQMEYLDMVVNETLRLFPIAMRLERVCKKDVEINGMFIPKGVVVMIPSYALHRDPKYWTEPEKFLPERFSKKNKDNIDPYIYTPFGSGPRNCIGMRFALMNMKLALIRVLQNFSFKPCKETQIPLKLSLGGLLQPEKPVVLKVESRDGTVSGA
Sequence of Voltage-gated inwardly rectifying potassium channel KCNH2 (Q12809 whole entry): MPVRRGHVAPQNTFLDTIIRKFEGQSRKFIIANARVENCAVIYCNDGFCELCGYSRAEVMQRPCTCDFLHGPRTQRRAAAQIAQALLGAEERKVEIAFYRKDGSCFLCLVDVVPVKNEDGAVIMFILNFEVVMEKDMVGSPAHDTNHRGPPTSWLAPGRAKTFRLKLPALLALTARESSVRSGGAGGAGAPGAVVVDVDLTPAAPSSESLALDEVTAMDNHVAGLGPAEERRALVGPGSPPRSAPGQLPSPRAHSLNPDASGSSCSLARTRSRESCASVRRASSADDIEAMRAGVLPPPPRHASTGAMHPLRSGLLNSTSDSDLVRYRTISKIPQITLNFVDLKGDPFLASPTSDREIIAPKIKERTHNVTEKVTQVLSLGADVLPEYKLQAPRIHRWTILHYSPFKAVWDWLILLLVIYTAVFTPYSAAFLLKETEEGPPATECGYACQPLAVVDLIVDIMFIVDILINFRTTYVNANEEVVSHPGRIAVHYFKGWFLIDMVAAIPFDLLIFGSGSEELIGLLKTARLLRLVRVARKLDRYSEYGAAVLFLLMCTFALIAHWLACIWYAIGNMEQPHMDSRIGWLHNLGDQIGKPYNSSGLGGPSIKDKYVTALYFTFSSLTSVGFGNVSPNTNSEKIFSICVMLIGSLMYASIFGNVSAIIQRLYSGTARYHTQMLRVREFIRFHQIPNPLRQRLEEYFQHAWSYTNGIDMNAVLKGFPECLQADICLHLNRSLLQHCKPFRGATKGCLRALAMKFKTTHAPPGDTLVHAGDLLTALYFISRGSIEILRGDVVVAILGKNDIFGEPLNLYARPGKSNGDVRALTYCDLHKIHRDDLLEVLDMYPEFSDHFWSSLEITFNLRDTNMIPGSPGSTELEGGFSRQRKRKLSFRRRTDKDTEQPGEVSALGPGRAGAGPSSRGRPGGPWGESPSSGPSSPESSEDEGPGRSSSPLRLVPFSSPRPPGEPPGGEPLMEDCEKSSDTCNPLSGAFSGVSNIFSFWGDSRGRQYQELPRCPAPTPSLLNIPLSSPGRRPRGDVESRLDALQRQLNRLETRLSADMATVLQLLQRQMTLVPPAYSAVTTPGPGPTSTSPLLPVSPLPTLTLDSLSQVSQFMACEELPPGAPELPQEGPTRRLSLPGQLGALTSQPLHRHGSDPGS
Sequence of hERG (KCNH2) (Q12809 whole entry): as above
Sequence of Cytochrome P450 1A2 (P05177 whole entry): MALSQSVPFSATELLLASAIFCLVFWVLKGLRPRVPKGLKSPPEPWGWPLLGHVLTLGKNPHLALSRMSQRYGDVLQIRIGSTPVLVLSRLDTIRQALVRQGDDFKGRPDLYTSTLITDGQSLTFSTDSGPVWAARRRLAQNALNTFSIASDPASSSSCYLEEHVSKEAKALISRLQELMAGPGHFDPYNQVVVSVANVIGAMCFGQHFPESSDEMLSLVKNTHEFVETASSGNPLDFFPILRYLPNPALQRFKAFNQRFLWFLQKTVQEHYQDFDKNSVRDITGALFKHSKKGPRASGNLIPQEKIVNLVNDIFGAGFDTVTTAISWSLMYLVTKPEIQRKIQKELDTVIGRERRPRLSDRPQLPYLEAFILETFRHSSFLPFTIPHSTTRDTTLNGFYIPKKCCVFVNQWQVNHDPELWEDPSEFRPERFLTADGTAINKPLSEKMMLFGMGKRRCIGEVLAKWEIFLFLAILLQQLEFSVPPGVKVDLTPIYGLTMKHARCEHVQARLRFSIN
Sequence of Cytochrome P450 2C9 (P11712 whole entry): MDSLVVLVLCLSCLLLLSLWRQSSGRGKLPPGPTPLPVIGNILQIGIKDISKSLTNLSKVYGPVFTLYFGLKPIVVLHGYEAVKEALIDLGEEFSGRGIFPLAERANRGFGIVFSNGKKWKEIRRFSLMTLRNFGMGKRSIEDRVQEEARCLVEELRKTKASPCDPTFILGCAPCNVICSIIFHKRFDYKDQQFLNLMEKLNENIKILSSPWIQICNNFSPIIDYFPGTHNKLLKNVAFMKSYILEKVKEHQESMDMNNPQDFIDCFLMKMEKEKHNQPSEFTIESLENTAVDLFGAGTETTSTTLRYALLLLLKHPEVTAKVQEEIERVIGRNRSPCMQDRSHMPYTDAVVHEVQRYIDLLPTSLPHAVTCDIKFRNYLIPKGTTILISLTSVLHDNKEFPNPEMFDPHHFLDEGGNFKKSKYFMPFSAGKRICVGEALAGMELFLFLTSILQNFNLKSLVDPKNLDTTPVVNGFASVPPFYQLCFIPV

A word on the logD: it is the decadic logarithm of the distribution of all forms, ionised or not, between an organic phase and buffer at a given pH. A word on the IC50: it is the concentration at which inhibition is half-maximal. One may read the Papp A→B as how fast a substance crosses the layer from the apical side. As a reminder, the solubility is how much of the substance goes into solution per volume. The low end stands for little dissolved substance, the high end for much dissolved substance. Consider `Cn1cc(NC(=O)[C@@H]2C[C@@H]3C[C@@H]3C[C@H]2C(=O)c2ccc(-c3cc[nH]n3)cc2)c(C(F)(F)F)n1`, for which the pH-dependent lipophilicity (logD) in series [1] turned out to be 3.7. Besides, the IC50 was 12.6 nM in series [2], 25.1 nM in series [4] and 3980 nM in series [5]. The fpIC50 in series [3] is 9. Also, in series [6], the hepatocyte CLint at 1 µM turned out to be 13 µL/min/1e6 cells. In addition, the Papp A→B in [7] is 57 ×10⁻⁶ cm/s. For the same molecule, the Stability in [8] came to 76%. Further, the solubility at 24 h in series [9] was found to be 27 µM (≈ 12.4 µg/mL).
What is called inhibition is the relative decrease from the control value, in per cent. A low value points to a weak effect. In series [1], `CC(C)(O)CNC(=O)c1cnc(NC(=O)[C@@H]2CCCC[C@H]2C(=O)c2ccc(-c3cc[nH]n3)cc2)cn1` (racemic) registered a logD of 3.2. The IC50 in series [2] was 15.8 nM; in series [11], 100 nM; in series [12], 10000 nM. Also, the fpIC50 in [10] came to 8.3. Further, in series [6], the hepatocyte CLint at 1 µM was 4 µL/min/1e6 cells. Also, the Papp A→B in [7] turned out to be 3 ×10⁻⁶ cm/s. The inhibition at 10 µM in series [13] was determined as 22%. In series [9], this molecule had a solubility at 24 h of 111 µM (≈ 54.5 µg/mL).
Regarding `Cc1cc(-c2ccc(C(=O)[C@@H]3CCCC[C@H]3C(=O)Nc3cn(C)nc3C#N)cc2)n[nH]1`, in [1], the logD is 3.5. Moreover, in series [3], the fpIC50 worked out at 8.5. Besides, the IC50 in series [14] is 7940 nM. Besides, the hepatocyte CLint at 1 µM in series [6] worked out at 6 µL/min/1e6 cells. Further, the Papp A→B in series [7] is 27 ×10⁻⁶ cm/s. Moreover, the inhibition at 10 µM in series [13] was determined as 23%. For the same molecule, the Activity result in series [15] is recorded as “Non-Toxic”. This molecule returned a solubility at 24 h in series [9] of 25 µM (≈ 10.4 µg/mL).
For orientation: half-life means how long it takes for the measured level to halve. A high value points to slow loss. By bioavailability is commonly meant dose-corrected exposure relative to a reference, in per cent. Higher therefore signals much systemic uptake. The fraction unbound is free concentration divided by total concentration. For the molecule `Cc1nn(C)cc1NC(=O)[C@@H]1CCCC[C@H]1C(=O)c1ccc(-c2cc[nH]n2)cc1F` (racemic), the IC50 is more than 20000 nM in [16], 126 nM in series [2], 63.1 nM in series [4] and more than 12600 nM in series [17]. Besides, the logD in [1] was found to be 2.9. Moreover, in series [3], the fpIC50 was found to be 8. The hepatocyte CLint at 1 µM in series [6] came to 14 µL/min/1e6 cells. For the same molecule, in series [7], the Papp A→B worked out at 34 ×10⁻⁶ cm/s. Besides, the clearance in series [18] stood at 13.3 mL/min/kg. In series [19], the Vd is 1.1 L/kg. The same molecule showed a half-life in series [20] of 1.2 h. The molecule further gave a bioavailability in series [21] of 85%. The fraction unbound in series [22] stood at 0.14; in series [23], 0.11. In series [9], this molecule came in with a solubility at 24 h of 500 µM (≈ 205 µg/mL).
As for `Cc1cc(-c2ccc(C(=O)[C@@H]3CCCC[C@H]3C(=O)Nc3cn(C)nc3C(N)=O)c(F)c2)[nH]n1`, the logD in series [1] worked out at 3.5. Moreover, the fpIC50 in series [3] came out at 8.3. In addition, the results for the IC50 in [5] and in [17] were 6310 nM and more than 31600 nM, respectively. Moreover, in series [6], the hepatocyte CLint at 1 µM stood at 18 µL/min/1e6 cells. Also, the Papp A→B in series [7] was determined as 17 ×10⁻⁶ cm/s. The same molecule yielded a solubility at 24 h in [9] of 31 µM (≈ 14 µg/mL).
For `C[C@H](C#Cc1ccc(Cc2ccc(F)cc2)s1)N(O)C(N)=O` [ATRELEUTON], the “inhibition (INH)” value in series [24] amounted to 80%.
Take `Cc1cc(-c2ccc(C(=O)[C@@H]3CCCC[C@H]3C(=O)Nc3cn(C)nc3C(F)F)cc2)n[nH]1`: the pH-dependent lipophilicity (logD) in [1] stood at 3.5. In addition, the IC50 was 10 nM in series [2] and 63.1 nM in series [4]. For the same molecule, in series [3], the fpIC50 is 8.5. Further, in series [15], the Activity result is given as “Toxic”.
With `O=C(Nc1cnn2cccnc12)[C@@H]1CCCC[C@H]1C(=O)c1ccc(-c2cc[nH]n2)cc1`, the IC50 was more than 20000 nM in series [16], 31.6 nM in [2], 39.8 nM in series [4] and more than 31600 nM in [17]. In series [1], this molecule registered a logD of 2.9. In addition, in series [3], the fpIC50 amounted to 8.4. In addition, the hepatocyte CLint at 1 µM in series [6] came to 5 µL/min/1e6 cells. Also, in series [7], the Papp A→B was 12 ×10⁻⁶ cm/s. In addition, the solubility at 24 h in series [9] is 60 µM (≈ 24.9 µg/mL).
As to `Cc1cc(-c2ccc3c([C@@H]4C[C@H]5C[C@H]5C[C@H]4C(=O)Nc4cn(C)nc4C(N)=O)noc3c2)n[nH]1`, the logD in series [1] was found to be 3.5. The IC50 in series [2] was 39.8 nM; in series [11], 126 nM; in series [5], 3160 nM. For the same molecule, in series [10], the fpIC50 came to 8.5. The hepatocyte CLint at 1 µM in series [6] came to 16 µL/min/1e6 cells. Besides, the Papp A→B in series [7] is 23 ×10⁻⁶ cm/s. Moreover, the inhibition at 10 µM in series [13] worked out at 12%. Further, the Stability in series [8] came to 69%. For the same molecule, in series [9], the solubility at 24 h came out at 12 µM (≈ 5.51 µg/mL).
